Converted amounts (≈) assume the structure as drawn. The source made the active and inactive calls. No cut-off for these calls is given here.
How the values were obtained:
Staphylococcus aureus = test: Antibacterial activity against Staphylococcus aureus ATCC 29213 by two fold serial dilution technique; assay type: functional
How it was run: (§1)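 Compounds first screened by disk diffusion. Those giving inhibition zones above 15 mm were then tested for bacteriostatic MIC by two-fold serial dilution.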

Bacillus subtilis = test: Antibacterial activity against Bacillus subtilis ATCC 6633 by two fold serial dilution technique; assay type: functional; how it was run: as §1
[1] = Cytotoxicity against mouse EAC at 25 to 100 uM after 2 hrs by trypan blue staining based hemocytometer analysis; assay type: functional, Ehrlich
How it was run: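 Ehrlich ascites cells were aspirated aseptically from a donor animal's peritoneal fluid and kept in RPMI 1640 with 10% FBS. Cells were exposed to compounds at three levels (100, 50, 25) prepared in DMSO/RPMI-1640 for 2 h at 37 C in humidified 5% CO2. Viability was scored by trypan blue exclusion on a hemocytometer; untreated control viability exceeded 95%.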

Candida albicans = test: Antifungal activity against Candida albicans after 48 hrs by microtiter broth dilution method; assay type: functional
How it was run: (§2)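 Fungi were grown 24 h at 37 C under 5% CO2 in YPD (1% yeast, 2% peptone, 2% dextrose), then diluted 1:100 in saline and 1:100 in YPD to about 1000 CFU per inoculum. Inocula were added to two-fold serial dilutions in 96-well broth, with drug-free growth and sterility controls. Plates were incubated 48 h at 37 C under 5% CO2. MIC was the lowest concentration without visible turbidity.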

Aspergillus fumigatus = test: Antifungal activity against wild type Aspergillus fumigatus Af293 after 48 hrs by microtiter broth dilution method; assay type: functional; conditions: Af293, 48 h; how it was run: as §2
Pseudomonas aeruginosa = test: Antibacterial activity against Pseudomonas aeruginosa ATCC […] by two fold serial dilution technique; assay type: functional, organism-based; how it was run: as §1

| SMILES | MIC (Staphylococcus aureus) [µg/mL] | MIC (Bacillus subtilis) [µg/mL] | Activity [1] [%] | MIC (Candida albicans) [µg/mL] | MIC (Aspergillus fumigatus) [µg/mL] | MIC (Pseudomonas aeruginosa) |
| --- | --- | --- | --- | --- | --- | --- |
| CC1=C(C)[C@@](C)(c2ccc(C=O)cc2)CC1 [ISOLAURELDEHYDE] | 27 (≈ 126 µM) | 35 (≈ 163 µM) | 83.1 | 70 (≈ 327 µM) | 100 (≈ 467 µM) | inactive |
| CC(=O)N1CCN(c2ccc(OCC3COC(Cn4ccnc4)(c4ccc(Cl)cc4Cl)O3)cc2)CC1 (centres undefined) [KETOCONAZOLE] |  |  |  | 40 (≈ 75.3 µM) | 40 (≈ 75.3 µM) |  |
| CC1=C(C)[C@@](C)(c2ccc(CO)cc2)CC1 | 52 (≈ 240 µM) | 46 (≈ 213 µM) |  | 2000 (≈ 9250 µM) | 2000 (≈ 9250 µM) | inactive |
| CC1=C(C)[C@@](C)(C2=CCC(CO)=CC2)CC1 | 31 (≈ 142 µM) | 39 (≈ 179 µM) | 79.9 | 120 (≈ 550 µM) | 200 (≈ 916 µM) | inactive |

Source: ChEMBL document CHEMBL2062473, “Laurene-type sesquiterpenes from the Red Sea red alga Laurencia obtusa as potential antitumor-antimicrobial agents” (2012)
